Legend:
[1] = molecular target: Mu-type opioid receptor (Rattus norvegicus, UniProt P33535); experiment: Displacement of [3H]DAMGO from mu opioid receptor in rat cortices by competition binding assay
In short: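 Rat cortex membranes were prepared in 50 mM Tris pH 7.4, preincubated at 37 °C for 30 min, and resuspended with 2 mg/mL bovine serum. Assay used 2 nM [3H]DAMGO. Binding was stopped by filtration through BSA-soaked GF/B filters, followed by scintillation counting. IC50 was converted to Ki. Values are mean ± SD of two experiments, each in duplicate.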

[2] = molecular target: Delta-type opioid receptor (Rattus norvegicus, UniProt P33533); experiment: Displacement of [3H]DPDPE from delta opioid receptor in rat cortices by competition binding assay
In short: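 Rat cortex membranes were prepared in 50 mM Tris pH 7.4 with 10 mM MgCl2 and 200 μM PMSF. Assay used 2 nM [3H]DPDPE, incubated 2.5 h at 25 °C. Unlabeled DPDPE defined nonspecific binding. Filtration was through BSA-soaked GF/B filters, with scintillation counting. Ki is mean ± SD of two experiments, each in duplicate.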

[3] = molecular target: Kappa-type opioid receptor (Cavia porcellus, UniProt P41144); experiment: Displacement of [3H]U69593 from kappa opioid receptor in guinea pig cortices and cerebella by competition binding assay
In short: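 Guinea pig cortex and cerebellum membranes were prepared in 50 mM Tris pH 7.4 with 10 mM MgCl2. Assay used 2 nM [3H]U69,593, incubated 2 h at 25 °C. Unlabeled U50,488 defined nonspecific binding. Filtration was through GF/B filters, with scintillation counting. Ki is mean ± SD of two experiments, each in duplicate.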

[4] = test system: Mus musculus; experiment: Antinociceptive effect in icv dosed C57BL/6 mouse assessed as tail withdrawal latency measured up to 2 hrs by 55 degC Warm water tail withdrawal assay; format: functional
[5] = test system: Mus musculus; experiment: Antinociceptive effect in ip dosed C57BL/6 mouse assessed as tail withdrawal latency measured up to 2 hrs by 55 degC Warm water tail withdrawal assay; format: functional; conditions: C57BL/6, Tail
[6] = species on record: Mus musculus; experiment: Ratio of ED50 for antinociceptive effect in C57BL/6 mouse by 55 degC Warm water tail withdrawal assay to ED50 for analgesic activity in C57BL/6 mouse by acetic acid writhing assay; format: functional
In short: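 Index from ip ED50 values in adult male C57BL/6J mice given ip doses in 1:1:8 ethanol/Tween-80/saline (n = 8/dose). Tail-withdrawal: 55 °C water, read at 30 min, % antinociception against baseline with a 15 s cutoff. Writhing: 0.9% acetic acid ip 25 min post-dose, writhes counted over 15 min, compared with vehicle. ED50 from regression; ratio is tail-withdrawal/writhing.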

[7] = test system: Mus musculus; experiment: Antinociceptive effect in po dosed C57BL/6 mouse assessed as tail withdrawal latency measured up to 2 hrs by 55 degC Warm water tail withdrawal assay; format: functional; conditions: C57BL/6, Tail

SMILES | Ki [1] [nM] | Ki [2] [nM] | Ki [3] [nM] | Activity [4] | ED50 [5] [mg/kg] | Ratio ED50 [6] | ED50 [7] [mg/kg]
Oc1ccc(C[C@H]2CN3C(=CC4=NC[C@H](Cc5ccccc5)N4C[C@@H]3Cc3ccc(O)cc3)N2CCc2ccccc2)cc1 | 878 | 188 | 1310 |  |  |  | 
CN1CC[C@]23c4c5ccc(O)c4O[C@H]2[C@@H](O)C=C[C@H]3[C@H]1C5 [MORPHINE] |  |  |  | Dose-dependent effect | 3.91 | 2.23 | 2.07
Oc1ccc(C[C@H]2CN3C(=CC4=NC[C@H](Cc5ccccc5)N4C[C@@H]3Cc3ccc(O)cc3)N2)cc1 | 1180 | 338 | 4140 |  |  |  | 
Oc1ccc(C[C@H]2CN3C(=CC4=NC[C@H](Cc5ccc(O)cc5)N4C[C@@H]3Cc3ccc(O)cc3)N2)cc1 | 552 | 316 | 3760 |  |  |  | 
Oc1ccc(C[C@H]2CN3C(=CC4=NC[C@H](Cc5ccccc5)N4C[C@@H]3Cc3ccccc3)N2)cc1 | 566 | 2090 | 8390 |  |  |  | 
Oc1ccc(C[C@H]2CN3C(=CC4=NC[C@H](Cc5ccc(O)cc5)N4C[C@@H]3Cc3ccccc3)N2)cc1 | 605 | 69 | 2370 |  |  |  | 
CC(C)C[C@H]1CN2C(=CC3=NC[C@H](C(C)C)N3C[C@@H]2Cc2ccccc2)N1 | > 10000 | ≥ 10000 | 1080 |  |  |  | 
CC(C)[C@H]1CN=C2C=C3N(CCc4ccccc4)[C@@H](Cc4ccc(O)cc4)CN3[C@@H](Cc3ccccc3)CN21 | 1110 | 1380 | 1900 |  |  |  | 
